In ChEMBL document CHEMBL3102739, “Synthesis and antiproliferative activity of conformationally restricted 1,2,3-triazole analogues of combretastatins in the sea urchin embryo model and against human cancer cell lines” (Bioorg Med Chem, 2014):

Columns and labels:
[1] = Cytotoxicity against human SH-SY5Y cells assessed as cell viability after 48 hrs; format: functional, cell-based
Paracentrotus lividus [2] = assay: Antimitotic activity against sea urchin embryo free-swimming blastula model assessed as embryo spinning compound treated at 8 to 10 hrs post-fertilization measured after 0.25 to 20 hrs; format: functional, Blastula stage
Paracentrotus lividus [3] = assay: Antimitotic activity against sea urchin embryo model assessed as cleavage arrest of fertilized egg compound treated at 8 to 20 mins post-fertilization and 45 to 55 mins prior to first mitotic cycle completion measured 2.5 to 5.5 hrs post-fertilization; format: functional
In short: (§1)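 Fertilized eggs are exposed 8–20 min after fertilization to 2-fold decreasing concentrations. Stocks are 10 mM in DMSO, then diluted 10-fold in 95% EtOH; final DMSO is at most 0.05% and EtOH at most 1%. Embryos are kept as a monolayer, up to 2000 embryos/mL, in filtered seawater at room temperature. The value is the threshold concentration giving cleavage alteration, embryo death before hatching or full mitotic arrest. Duplicates were run.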

Paracentrotus lividus [4] = assay: Antimitotic activity against sea urchin embryo model assessed as cleavage alteration of fertilized egg compound treated at 8 to 20 mins post-fertilization and 45 to 55 mins prior to first mitotic cycle completion measured 2.5 to 5.5 hrs post-fertilization; format: functional; in short: as §1

Q: With COc1ccc(-n2nncc2-c2cc(OC)c(OC)c(OC)c2)cc1 as the compound, how does the IC50 [1] read?
A: The IC50 was over 1000 nM.

Q: And the EC (Paracentrotus lividus [2])?
A: The EC was over 4 µM.

Q: And the EC (Paracentrotus lividus [3])?
A: The EC was 4 µM.

Q: And the EC (Paracentrotus lividus [4])?
A: The EC was 1 µM.
